GASC1 inh: KDM4C (human) demethylase inhibition. GST-KDM4C 2-372, H3K9me3 peptide, LANCE TR-FRET. Q9H3R0. 96,000 compounds, 0.15% hits. inhibition, % at 12.5 µM;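 active means mean replicate inhibition above about 25%, with at least 55% of replicates also reaching it, limit read from the data, passing the limit was not always enough; inconclusive means only one of those two conditions met; inactive means neither condition met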
Target sequence (Q9H3R0 2-372 limits assumed): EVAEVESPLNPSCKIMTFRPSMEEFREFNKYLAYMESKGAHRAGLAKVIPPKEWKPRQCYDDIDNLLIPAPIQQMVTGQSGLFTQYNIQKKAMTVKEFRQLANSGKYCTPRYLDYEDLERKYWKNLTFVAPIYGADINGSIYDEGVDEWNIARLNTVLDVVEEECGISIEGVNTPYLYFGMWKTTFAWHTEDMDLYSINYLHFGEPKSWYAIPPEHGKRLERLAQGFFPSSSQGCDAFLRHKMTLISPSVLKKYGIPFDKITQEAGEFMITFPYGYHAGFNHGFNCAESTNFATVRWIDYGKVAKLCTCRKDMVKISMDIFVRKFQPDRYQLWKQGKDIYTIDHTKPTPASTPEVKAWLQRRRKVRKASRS
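Compound: one test concentration per compound; Material: GST-GASC-1 enzyme fragment 2-372; Amount: GASC-1 enzyme at 10 nM final in reaction; Also added: H3K9me3 peptide substrate, Fe(II), 2-oxoglutarate; Technique: LANCE TR-FRET; Times: 30 min demethylation and 1 h detection at room temperature.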
T cruzi growth-1: T. cruzi proliferation inhibition | T. cruzi beta-gal in NIH3T3, GalScreen luminescence, 90 h | inhibition, % at 8.34 µM | 77,000 compounds, 5.9% hits | AID 624255;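 active means mean inhibition above about 93%, with at least 55% of replicates each passing it, limit read from the data, passing the limit was not always enough; inconclusive means only one of those two conditions holds; inactive means neither condition holds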
IDH1 R132H inh: blocks human IDH1 R132H reductase activity; O75874; 70,000 compounds, 0.18% hits; diaphorase/resazurin fluorescence, 60 min; inhibition, % at 10 µM; in the data active means inhibition above about 34%; inconclusive means no clear call, values can overlap the other calls; inactive means below about 11%;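 further: 0% = DMSO and 100% = no enzyme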
T cruzi growth-2: blocks T. cruzi growth in NIH3T3 host cells | shares compounds with T cruzi growth-1 | T. cruzi beta-gal in NIH3T3, GalScreen luminescence, 90 h | inhibition, % at 8.35 µM | 5,600 compounds, 72% hits | AID 651739;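 active means mean replicate inhibition above about 95% and at least 55% of replicates individually reaching it, limit read from the data; inconclusive means only one of the two criteria is met; inactive means neither criterion is met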
T cruzi growth-3: inhibitors of T. cruzi proliferation; 5,600 compounds, 21% hits; AID 651740; T. cruzi beta-gal in NIH3T3, GalScreen luminescence, 90 h; shares compounds with T cruzi growth-1; inhibition, % at 2.09 µM;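 active means mean inhibition above about 95%, with at least 55% of replicates also reaching it, limit read from the data; inconclusive means meets just one of the two conditions; inactive means meets neither condition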;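 further: plate controls were neutral control median for no effect and positive control median for full effect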
NIH3T3 tox: kills mouse NIH/3T3 fibroblasts | 5,600 compounds, 14% hits | AID 651742 | shares compounds with T cruzi growth-1 | NIH/3T3 viability, CellTiter-Glo ATP luminescence, 90 h | cytotoxicity (signal decrease), % at 8.35 µM;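 active means mean signal decrease across replicates above about 35% based on untreated-well scatter, with enough replicates individually passing, limit read from the data; inconclusive means no rule stated though some were filed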;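 further: 0% = median of neutral control wells and 100% = median of positive control wells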
NIH3T3 tox 2: kills mouse NIH/3T3 fibroblasts. shares compounds with T cruzi growth-1. NIH/3T3 viability, CellTiter-Glo ATP luminescence, 90 h. inhibition, % at 24.9 µM. 5,600 compounds, 56% hits. AID 651744;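 active means mean loss of cell viability signal at or above a set limit, and enough replicates individually reaching it; inconclusive means meets only the mean limit or only the replicate share; inactive means meets neither condition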;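 further: 0% = median of neutral control wells and 100% = median of positive control wells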
Numbers without * were called inactive; u = inconclusive; x = no result shown; ! = not confirmed by another sample. This is one part of a sample in which hits are shown more often than they occur.

SMILES	GASC1 inh	T cruzi growth-1	IDH1 R132H inh	T cruzi growth-2	T cruzi growth-3	NIH3T3 tox	NIH3T3 tox 2
C[C@H](CO)N1C[C@H](C)[C@@H](CN(C)C(=O)Cc2ccncc2)Oc2cc(C3=CCCC3)ccc2S1(=O)=O	15	96*	4	88	44	-8	13
COc1cccc(-c2ccc([C@H]3[C@H](CO)N4CCCCN(Cc5cncnc5)C[C@@H]34)cc2)c1	-1	89	x	x	x	x	x
Cn1c(SCC(=O)Nc2ccnc3ccccc23)nnc1-c1ccncc1	x	x	0	x	x	x	x
N#C[C@@H]1N[C@@H](CO)[C@@H]1c1ccc(C#Cc2ccc(F)cc2)cc1	-1	103*	x	105*	41	-4	-7
COc1ccc(CN(C)C[C@H]2OCCCC[C@H](C)Oc3ccc(NC(=O)Nc4ccc5c(c4)OCO5)cc3C(=O)N([C@@H](C)CO)C[C@H]2C)cc1	1	58	-4	x	x	x	x
COC(=O)c1c(NC(=S)Nc2ccn(C)n2)sc(C(=O)N(C)C)c1C	x	x	0	x	x	x	x
COc1ccc(NC(=O)N2CC(=O)N3[C@H](CO)[C@H](c4ccc(-c5ccccc5)cc4)[C@@H]3C2)cc1	-2	x	x	x	x	x	x
COc1ccc(CN(C)C[C@@H]2OCCCC[C@@H](C)Oc3ccc(NC(=O)Nc4ccc(F)cc4)cc3C(=O)N([C@@H](C)CO)C[C@H]2C)cc1	-2	20	x	x	x	x	x
O=C(Nc1ccccc1[N+](=O)[O-])c1cccc(S(=O)(=O)Nc2ccc(Br)cc2)c1	x	x	0	x	x	x	x
CCc1c(O)cc(OC)c2c1O[C@H](C)CC2=O	x	x	0	x	x	x	x
C[C@@H]1CCCCO[C@H](CN(C)C(=O)Nc2ccc3c(c2)OCO3)[C@H](C)CN([C@H](C)CO)C(=O)c2cc(NC(=O)Nc3ccc(C(F)(F)F)cc3)ccc2O1	0	93	1	x	x	x	x
C[C@@H]1CN([C@@H](C)CO)C(=O)c2cccc(NC(=O)c3ccc(-c4nccs4)cc3)c2O[C@H]1CN(C)CC1CCCCC1	0	99*	2	117*	74	7	15
O=C(c1cccc(F)c1)N1CC(=O)N2[C@@H](CO)[C@H](c3ccc(/C=C/c4ccccc4)cc3)[C@@H]2C1	0	x	x	x	x	x	x
COCCNC(=O)C[C@@H]1C[C@H]2c3cc(NC(=O)CN(C)C)ccc3O[C@H]2[C@@H](CO)O1	0	55	0	x	x	x	x
O=C(C[C@H]1CC[C@H]2[C@@H](COC[C@H](O)CN2Cc2ccccc2F)O1)N[C@@H]1CCN(Cc2ccccc2)C1	1	90	x	x	x	x	x
C[C@H]1CCCCO[C@H](CN(C)Cc2ccc(C(F)(F)F)cc2)[C@@H](C)CN([C@@H](C)CO)C(=O)c2cc(NS(=O)(=O)c3cccs3)ccc2O1	2	113*	x	98*	107*	-14	103*
CC(C)CC#Cc1cnc2c(c1)C(=O)N([C@@H](C)CO)C[C@@H](C)[C@@H](CN(C)Cc1ccc(F)cc1)O2	0	u	-1	108*	58	5	57*
C[C@H](CO)N1C[C@H](C)[C@H](CN(C)Cc2ccncc2)OCCCC[C@H](C)Oc2ccc(NC(=O)NC3CCCCC3)cc2C1=O	1	97*	x	106*	31	1	13
CNC[C@H]1Oc2cc(C#CC3CCCC3)ccc2S(=O)(=O)N([C@H](C)CO)C[C@H]1C	0	59	0	x	x	x	x
Cc1ccc(S(=O)(=O)N(C)C[C@@H]2OCCCC[C@H](C)Oc3ccc(NS(=O)(=O)c4ccc(Cl)cc4)cc3C(=O)N([C@@H](C)CO)C[C@@H]2C)cc1	-1	118*	3	104*	115*	-5	-18
CO[C@@H]1CC[C@@H]2CCOc3c(C#N)cccc3C(=O)N(C)[C@@H](C)C(=O)N(C)C[C@@H]1O2	0	24	x	x	x	x	x
C[C@@H]1CN([C@@H](C)CO)S(=O)(=O)c2ccc(C#CC3CCCC3)cc2O[C@H]1CN(C)C(=O)Cc1ccncc1	-2	113*	x	99*	47	21	72*
COc1ccc(NC(=O)Nc2ccc3c(c2)CC(=O)N([C@H](C)CO)C[C@H](C)[C@@H](CN(C)Cc2ccncc2)O3)cc1	1	x	7	x	x	x	x
C[C@@H]1CN([C@H](C)CO)C(=O)Cc2cc(NS(=O)(=O)c3ccc(F)cc3)ccc2O[C@@H]1CN(C)S(=O)(=O)c1cccs1	-3	59	0	x	x	x	x
O=C(C1CCCCC1)N1C[C@H]2[C@@H](c3ccccc31)[C@H](CO)N2Cc1ccccc1Cl	6	48	x	x	x	x	x
SMILES	GASC1 inh	T cruzi growth-1	IDH1 R132H inh	T cruzi growth-2	T cruzi growth-3	NIH3T3 tox	NIH3T3 tox 2
C[C@@H]1CN([C@H](C)CO)C(=O)c2ccccc2-c2ccccc2CO[C@@H]1CN(C)C(=O)Cc1ccccc1	1	102*	-1	21	-53	-2	11
O=C(O)C[C@H]1C[C@H]2c3cc(NC(=O)CC4CC4)ccc3O[C@H]2[C@@H](CO)O1	-1	-22	0	x	x	x	x
C[C@@H](NC(=O)C[C@H]1CC[C@H]2[C@@H](COC[C@H](O)CN2C(=O)Nc2cccc(Cl)c2)O1)c1ccccc1	1	110*	x	105*	-1	10	46*
COc1ccc(C)cc1S(=O)(=O)N1CCC(C(=O)Nc2cc(Cl)ccc2Cl)CC1	x	x	0	x	x	x	x
O=C(C1c2ccccc2C(=O)N2CCc3ccccc3C12)N1CCCC1 (stereo unspecified)	x	x	1	x	x	x	x
C[C@H](CO)N1C[C@H](C)[C@H](CN(C)CC2CC2)OCCCC[C@H](C)Oc2ccc(NC(=O)Nc3ccccc3)cc2C1=O	10	98*	-2	104*	63	16	17
C[C@H](CO)N1C[C@H](C)[C@H](CN(C)C(=O)NC2CCCCC2)OCCCC[C@H](C)Oc2ccc(NS(=O)(=O)c3cn(C)cn3)cc2C1=O	2	60	x	x	x	x	x
O=C(C[C@H]1CC[C@H](NS(=O)(=O)c2ccc(F)cc2)[C@H](CO)O1)NC1CCCCC1	-1	x	0	x	x	x	x
C[C@@H]1CCCCO[C@H](CN(C)S(=O)(=O)c2cccs2)[C@@H](C)CN([C@H](C)CO)C(=O)c2cc(NS(=O)(=O)c3ccc(Cl)cc3)ccc2O1	1	66	0	x	x	x	x
C[C@@H]1CCCCO[C@H](CN(C)Cc2ccccc2)[C@H](C)CN([C@H](C)CO)C(=O)c2cc(NC(=O)Nc3ccc4c(c3)OCO4)ccc2O1	5	98*	1	106*	91	12	52*
O=C(c1cccc(F)c1)N1CCCCN2[C@H](CO)[C@@H](c3ccc(-c4ccc(F)cc4)cc3)[C@@H]2C1	x	104*	x	105*	u	19	106*
CN(C)C(=O)c1ccc(-c2ccc3c(c2)[C@H]2[C@H](CCN2S(=O)(=O)c2cn(C)cn2)[C@@H](CO)N3)cc1	-1	71	x	x	x	x	x
